This is a sample that favours compounds with a hit; in the whole collection about 1.8% have one here.
SENP1 FRET inh – inhibitors of human SENP1 SUMO protease catalytic domain; Q9P0U3; recombinant SENP1 catalytic domain, CyPet-SUMO1-YPet FRET cleavage; inhibition, % at 10 µM; 360,000 compounds, 0.21% hits; AID 624204;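 active = inhibition at least 30% at 10 µM, raw YFP signal under a set limit, fluorescence ratio 0.5 to 1.5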;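 note: 0% = enzyme with DMSO and 100% = no enzyme wells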
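Material – human SENP1 catalytic domain · Input – SENP1 enzyme, 20 pM final · Compound dosing – single concentration of 10 µM compound, 0.5% DMSO final · Timing – enzyme reaction for 50 min at room temperature, dark · Measured by – FRET fluorescence in CFP and YFP emission channels · Control set – no-enzyme wells low, DMSO-plus-enzyme wells high control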
HNF4A DNA FP – change in binding of human HNF4 alpha to DNA. P41235. HNF4a-FITC DNA binding, fluorescence polarization, 1 h. activity change, % at 10 µM. 360,000 compounds, 0.3% hits. AID 1224865; in the data active = activity change above about 30%, passing the limit was not always enough
CSN inh – blocks human CSN-mediated cullin deneddylation; 360,000 compounds, 0.38% hits; inhibition, % at 12.5 µM; Purified CSN, SCF-Nedd8-OG deneddylation, fluorescence polarization; Q92905; AID 651999;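 active = pattern-corrected inhibition above about 35%, with an unprinted fluorescence ratio check between 0.5 and 1.5, limit read from the data, passing the limit was not always enough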;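 note: 0% = enzyme with substrate and 100% = substrate without enzyme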
Target sequence (Q92905 whole entry, looked up, one chain of several): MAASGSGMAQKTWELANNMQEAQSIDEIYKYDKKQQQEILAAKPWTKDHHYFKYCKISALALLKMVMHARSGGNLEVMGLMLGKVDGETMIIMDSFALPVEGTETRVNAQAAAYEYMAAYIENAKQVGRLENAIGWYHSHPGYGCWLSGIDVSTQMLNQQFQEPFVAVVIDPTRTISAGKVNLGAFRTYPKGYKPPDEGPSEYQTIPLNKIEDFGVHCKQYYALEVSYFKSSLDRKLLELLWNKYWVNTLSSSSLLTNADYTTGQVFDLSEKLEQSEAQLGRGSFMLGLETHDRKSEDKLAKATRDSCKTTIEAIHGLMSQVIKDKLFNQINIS
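Assay system: HEK293T-derived human Csn5 enzyme; quantity: 0.24 nM enzyme; medium: Tris/NaCl/DTT buffer, pH 7.5; also added: substrate SCFSkp2-Nedd8OG, 10 nM; doses: 12.5 µM compound; schedule: 90 min reaction at room temperature; signal: FP; read-out: % inhibition of substrate cleavage by Csn5; benchmarks: substrate-only high control, full reaction low control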
TPT1 inhibitor – blocks Candida albicans tRNA 2'-phosphotransferase | recombinant caTPT1, FP RNA substrate dephosphorylation | inhibition, % at 5 µM | 300,000 compounds, 0.81% hits | AID 1962;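 active = inhibition above the mean of all tested compounds plus 3 SD, set per screening campaign, cut at about 24% in these data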;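 note: plate controls were DMSO alone for no effect and ferristatin control at 100 nM for full effect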
Rpn11 block – inhibitors of human proteasome Rpn11; O00487; human 26S proteasome, Ub4-pepOG fluorescence polarization; 20S core pre-blocked with epoxomicin; calls only at 20 µM; 360,000 compounds, 0.59% hits; AID 588493;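 active = inhibition at 20 µM, scaled to each plate's controls, above about 33%, limit read from the data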
Target sequence (O00487 whole entry, looked up): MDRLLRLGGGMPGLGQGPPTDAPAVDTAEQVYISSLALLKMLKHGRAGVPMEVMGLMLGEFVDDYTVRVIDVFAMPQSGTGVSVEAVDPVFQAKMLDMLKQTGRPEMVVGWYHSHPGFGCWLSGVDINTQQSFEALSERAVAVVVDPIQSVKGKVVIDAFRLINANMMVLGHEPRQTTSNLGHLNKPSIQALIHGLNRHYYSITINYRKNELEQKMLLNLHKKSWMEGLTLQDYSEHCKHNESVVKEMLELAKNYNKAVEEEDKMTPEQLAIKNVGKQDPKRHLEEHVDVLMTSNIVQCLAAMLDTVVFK
UBC9 SUMO inh – SUMOylation inhibition; 290,000 compounds, 0.36% hits; HTRF SUMOylation assay, SAE1/SAE2 + UBC9, in vitro; inhibition, % at 35 µM; AID 2006; in the data active = inhibition above about 50%, passing the limit was not always enough
Target sequence (P63279 whole entry, looked up): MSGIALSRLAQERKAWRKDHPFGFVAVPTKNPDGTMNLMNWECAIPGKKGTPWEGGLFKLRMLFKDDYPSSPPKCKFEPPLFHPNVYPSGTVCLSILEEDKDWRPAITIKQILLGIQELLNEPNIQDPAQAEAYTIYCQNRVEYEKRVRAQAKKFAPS
caTPT1 confirm – confirmation of Candida albicans TPT1 inhibitors | shares compounds with TPT1 inhibitor | recombinant caTPT1, fluorescence polarization, RNase T1 coupled | inhibition, % at 5 µM | 2,400 compounds, 74% hits | AID 2149;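 active = inhibition above the primary screen limit, the mean inhibition of all tested compounds plus 3 SD, cut at about 25% in these data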
RNase T1 inh – counter-screen for TPT1 inhibitors: inhibitors of Aspergillus oryzae RNase T1; inhibition, % at 5 µM; RNase T1 cleavage, fluorescence polarization, 1536-well; 2,400 compounds, 83% hits; shares compounds with TPT1 inhibitor;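 active = inhibition above the solvent-only control well mean plus 3 SD, limit set per screening run, cut at about 23% in these data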;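 note: plate controls were DMSO wells with enzyme for no effect and wells without RNase T1 for full effect; inhibitors block cleavage so intact labeled substrate keeps polarization high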
Rpn11 confirm – Rpn11 inhibition confirmation, single concentration; purified human 26S proteasome, Ub4-pepOG fluorescence polarization; proteasome pretreated with epoxomicin; shares compounds with Rpn11 block; 1,900 compounds, 29% hits; inhibition, % at 20 µM; AID 602318
MMP-2 inh – blocks human MMP-2, flagging nonselective RPN11 hits; shares compounds with Rpn11 block; recombinant MMP-2, FRET peptide cleavage fluorescence; inhibition, % at 20 µM; 1,900 compounds, 4% hits; AID 602330;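 note: human MMP-2 activated beforehand with APMA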
Thrombin inh – thrombin (bovine) inhibition counter-screen | shares compounds with Rpn11 block | bovine thrombin cleavage of Ub4-pepOG, fluorescence polarization | inhibition, % at 20 µM | 1,900 compounds, 13% hits | AID 602333;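 active = mean inhibition at least 40% at 20 µM, or signal 3 deviations below plate average, so some actives read negative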;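 note: plate controls were thrombin with DMSO for no effect and buffer wells lacking thrombin for full effect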
Starred values were filed as active, the others as inactive; i = inactive; · = no result shown; + = active, no number. Cut-off read from the data, not from the text of the source, unless noted: active = inhibition above about 40%; inactive = the rest.

SMILES | SENP1 FRET inh | HNF4A DNA FP | CSN inh | TPT1 inhibitor | Rpn11 block | UBC9 SUMO inh | caTPT1 confirm | RNase T1 inh | Rpn11 confirm | MMP-2 inh | Thrombin inh
Nc1c(C(=O)Nc2ccccc2F)sc2nc(-c3ccco3)ccc12 | -22.5 | 19.8 | 19.2 | 30.6* | + | 57.4* | 26.9* | 37.7* | 11.6 | -29.0 | 10.6
Cc1nn(C)c(C)c1NS(=O)(=O)c1c(C)n[nH]c1C | -0.4 | -3.1 | 1.5 | · | i | · | · | · | · | · | ·
CC[n+]1ccc(/C=C2\Sc3ccccc3N2CCCS(=O)(=O)[O-])c2ccccc21 | 1.6 | 5.7 | 0.7 | 31.0* | + | 19.9 | 14.1 | 19.0 | -2.8 | -43.6 | -12.2
O=C(O)CN1C(=O)/C(=C\c2cccc(OCc3ccccc3F)c2)SC1=S | 3.7 | 0.5 | 6.0 | 0.2 | i | 28.7 | · | · | · | · | ·
O=C(N/N=C/c1c(O)ccc2ccccc12)c1[nH]ncc1Br | -24.8 | 22.9 | 29.1 | 31.8* | + | -41.2 | 63.9* | 63.1* | 66.7* | -18.9 | 22.7
O=C(NCc1cc(C(F)(F)F)ccc1Cl)c1cccc2c1C(=O)c1ccc(N3CCOCC3)cc1S2(=O)=O | -29.7 | 25.4 | 22.5 | · | i | · | · | · | · | · | ·
Cc1sc2nc(CSC(C)C(=O)Nc3ccc(C#N)cc3)[nH]c(=O)c2c1C (stereo not given) | 16.1 | 20.0 | 7.1 | 28.7* | + | · | 37.6* | 49.3* | 32.2 | -11.3 | 29.2
CC(NC(=O)c1ccco1)C(c1cccs1)N1CCOCC1 (stereo not given) | 1.4 | -1.0 | -4.7 | -1.7 | i | 15.6 | · | · | · | · | ·
Cn1cnnc1SCc1ccc(C(=O)N/N=C(\CCC(=O)O)c2ccc(C(C)(C)C)cc2)cc1 | 0.4 | 4.2 | 0.3 | -0.1 | i | 1.1 | · | · | · | · | ·
Cc1cccc2cc(C#N)c(SCC(=O)Nc3ccccc3N3CCOCC3)nc12 | -8.7 | 3.5 | 6.0 | 9.7 | + | -0.1 | · | · | 14.1 | -44.5 | -19.6
CN(C)S(=O)(=O)c1cccc(-c2nn(-c3ccccc3)cc2/C=C2\SC(=S)NC2=O)c1 | 15.1 | 58.5* | 22.3 | 74.7* | + | · | 23.9 | 32.9* | 35.2 | 11.3 | 18.8
CCCN=C1N/C(=C\c2ccco2)C(=O)N1c1ccccc1 | -19.4 | 4.2 | 1.3 | 1.0 | i | 12.0 | · | · | · | · | ·
COc1ccc(-c2csc(-c3cccnc3)n2)cc1C | -0.3 | 2.2 | 4.1 | 1.0 | i | 12.7 | · | · | · | · | ·
FC(F)(F)c1cccc(NC(=S)Nc2ccc(Cl)c(Cl)c2)c1 | 8.9 | 4.6 | 1.1 | 0.8 | + | -2.5 | · | · | -8.0 | 21.0 | -24.1
O=C(NCc1ccc2c(c1)OCO2)c1ccc(CS(=O)Cc2cccc(Cl)c2)o1 (stereo not given) | 2.4 | -1.9 | 5.0 | -1.3 | i | 2.1 | · | · | · | · | ·
c1ccc2c(c1)Nc1nccnc1S2 | -6.6 | 8.9 | 6.6 | 2.1 | i | 9.0 | · | · | · | · | ·
O=C1NC(=O)/C(=C\c2ccc(Cl)nc2)S1 | -1.0 | 0.7 | -3.1 | -1.4 | i | 3.5 | · | · | · | · | ·
Cc1sc2nc(CSCC(=O)Nc3ccccc3C#N)[nH]c(=O)c2c1C | 2.9 | 13.9 | 3.5 | 36.9* | + | -0.3 | 47.1* | 60.8* | 45.8* | -12.3 | 29.9
NC(CSS(=O)(=O)O)=NCCC12CC3CC(CC(O)(C3)C1)C2 | 4.2 | 2.1 | 0.4 | -1.4 | i | 14.3 | · | · | · | · | ·
Cc1cccc(/C=C/c2onc(C)c2[N+](=O)[O-])n1 | · | · | · | 1.6 | · | · | · | · | · | · | ·
COc1ccc(/C=c2\sc3nc(-c4ccccc4)c(-c4ccccc4)n3c2=O)cc1OC | 2.1 | 3.8 | 5.4 | 18.0 | + | 31.9 | · | · | -1.9 | -22.3 | -27.3
COc1cc(/C=N/NS(=O)(=O)c2ccc(C)c([N+](=O)[O-])c2)cc([N+](=O)[O-])c1O | 1.6 | -4.3 | -0.8 | -6.3 | i | -22.7 | · | · | · | · | ·
COc1cc(SC#N)ccc1N=Cc1c(C)[nH]n(-c2ccc(C)c(C)c2)c1=O | 65.1 | 14.2 | 16.7 | 30.4* | + | -7.2 | 62.5* | 67.4* | -9.7 | -6.6 | -10.4
CCOc1ccc(C(=O)N/N=C/c2cc(Cl)ccc2[N+](=O)[O-])cc1 | -0.2 | 2.5 | 24.4 | 1.5 | + | -10.0 | · | · | 41.4* | -120.8 | 10.6
COc1ccc2c(Cl)c(C(=O)N/N=C/c3c(C)[nH]c4ccccc34)sc2c1 | 28.4 | 18.6 | 14.4 | 17.0 | + | 10.0 | · | · | 99.0* | -15.5 | 52.9*
SMILES | SENP1 FRET inh | HNF4A DNA FP | CSN inh | TPT1 inhibitor | Rpn11 block | UBC9 SUMO inh | caTPT1 confirm | RNase T1 inh | Rpn11 confirm | MMP-2 inh | Thrombin inh
CCN1CCN(S(=O)(=O)c2ccc(C(=O)Nc3sc4c(c3C(N)=O)CCN(CC)C4)cc2)CC1 | -27.8 | 28.2 | 16.1 | 95.6* | + | -1.8 | 114.9* | 118.3* | 2.2 | -51.7 | -1.6
O=C(COc1ccc(Cl)cc1)N1CCN(c2ccc([N+](=O)[O-])c(N3CCOCC3)c2)CC1 | 3.7 | -0.1 | 1.9 | -0.6 | i | 14.7 | · | · | · | · | ·
CCCCNC(=O)COC(=O)c1c2c(nc3ccccc13)/C(=C/c1cccs1)CC2 | -24.1 | 21.7 | 6.9 | 21.1 | + | 28.6 | · | · | 5.3 | -57.7 | -0.7
Cc1ccn2c(NC3CCCCC3)c(-c3cccc(-c4cccc(Cl)c4)c3)nc2c1 | 11.6 | 11.5 | 2.3 | 0.6 | + | · | · | · | 11.3 | -40.0 | -3.8
Cc1ccc(NC(=O)C2CCCN2C(=O)Oc2ccccc2)cc1 (stereo not given) | 1.9 | -1.1 | -0.9 | 0.5 | i | 18.2 | · | · | · | · | ·
CC(=O)Nc1ccc(N/C=C/C(=O)c2ccc(Cl)cc2)cc1 | -38.5 | 10.5 | 3.6 | 2.9 | + | 12.2 | · | · | 40.0 | -30.1 | 13.8
COc1ccc(NC(=O)N2CCCC(CCC(=O)N(C)CCc3ccccn3)C2)cc1 (stereo not given) | -0.5 | 3.8 | 1.2 | -1.4 | i | 0.9 | · | · | · | · | ·
COc1ccc(Nc2ccccc2N)cc1 | 33.8* | 34.9 | 5.2 | 36.6* | + | 0.9 | 27.1* | 35.1* | 26.1 | -1.6 | 17.0
